Measurements from ChEMBL document CHEMBL1156277, “Discovery of N-methyl-4-(4-methoxyanilino)quinazolines as potent apoptosis inducers. Structure-activity relationship of the quinazoline ring” (Bioorg Med Chem Lett, 2010).

Columns and labels:
T47D [1] = assay: Induction of apoptosis in human T47D cells assessed as caspase activation; assay type: functional, cell-based
Method in brief: (§1)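 Cell- and caspase-based HTS assay in human breast cancer T47D and human non-small cell lung cancer H1299 cells. Caspase-3 activation was read with fluorescent caspase-3 substrates and reported as EC50. Data are the mean of three or more experiments ± SEM.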

NCI-H1299 = assay: Induction of apoptosis in human H1299 cells assessed as caspase activation; assay type: functional, cell-based; method in brief: as §1
T47D [2] = assay: Selectivity ratio EC50 for human H1299 cells over EC50 for human T47D cells; assay type: functional
[3] = Inhibition of tubulin polymerization
[4] = Ratio of AUC in brain to plasma in mouse at 2.5 mg/kg, iv; assay type: ADME, organism-based; set-up: dose 2.5 mg/kg, route intravenous; settings: brain and plasma, read-out: Ratio AUC
Method in brief: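 Mice got a single intravenous dose. Compound levels in plasma from blood samples and in homogenized whole brain were determined by LC–MS/MS. Brain/plasma ratio was calculated from the areas under the concentration–time curves.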

| SMILES | EC50 (T47D [1]) [nM] | EC50 (NCI-H1299) [nM] | IC50 [3] [nM] | Kp [4] | Selectivity ratio (T47D [2]) |
| --- | --- | --- | --- | --- | --- |
| COc1ccc(N(C)c2nccc3ccccc23)cc1 | 600 | 960 | 400 |  | 2 |
| COc1ccc(N(C)c2ccnc3ccccc23)cc1 | 21 | 26 |  | 9.2 | 2 |
| COc1ccc(N(C)c2nc(C)nc3cc(N=[N+]=[N-])ccc23)cc1 | 110 | 130 |  |  | 1.2 |
| COc1ccc(N(C)c2nc(C)nc3cc([N+](=O)[O-])ccc23)cc1 | > 10000 | > 10000 |  |  | 2 |
| COc1ccc(N(C)c2nc(C)nc3ccc(NC(C)=O)cc23)cc1 | 960 | 1400 |  |  | 1.5 |
| COc1ccc(N(C)c2nc(C)nc3nccnc23)cc1 | 29 | 36 |  | 2.1 | 1.2 |

Continued, in another order:

| EC50 (T47D [1]) [nM] | EC50 (NCI-H1299) [nM] | IC50 [3] [nM] | Kp [4] | SMILES | Selectivity ratio (T47D [2]) |
| --- | --- | --- | --- | --- | --- |
| 4 | 8 | 400 |  | COc1ccc(N(C)c2nc(C)nc3cccc(OC)c23)cc1 | 2 |
| 15 | 21 |  | 1.8 | COc1ccc(N(C)c2nc(C)nc3ncccc23)cc1 | 1.4 |
| 17 | 45 |  |  | COc1ccc(N(C)c2nnnc3ccccc23)cc1 | 2 |
| 400 | 130 |  |  | COc1ccc(N(C)c2nc(C)nc3ccc([N+](=O)[O-])cc23)cc1 | 0.33 |
| 780 | 570 | 2000 |  | COc1ccc(N(C)c2nc(C)nc3cc(N)ccc23)cc1 | 0.73 |
| 8 | 14 |  | 3.6 | COc1ccc(N(C)c2nc(C)nc3ccc(N)cc23)cc1 | 2 |
|  | 7 | 2000 |  | COc1ccc(N(C)c2nc(C)nc3ccccc23)cc1 [VERUBULIN] |  |
| 450 | 1400 |  |  | COc1ccc(N(C)c2nc(C)nc3ccc(N(C)C)cc23)cc1 | 3.1 |
